Assay outcomes: PubChem, several laboratories
Runt-SMMHC FRET: inhibitors of RUNX1 Runt–CBFb-SMMHC binding, primary screen, biochemical, FRET, Cerulean-Runt, Venus-CBFb-SMMHC, uHTS; 0.74% of 220,000 active; inhibition, % at 20 µM; Runt-related transcription factor 1 (Homo sapiens) + Core-binding factor subunit beta …; AID 1434, 2008; Cerulean-Runt/Venus-CBFb-SMMHC FRET ratio 530/480, 1 h;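 active = mean inhibition across duplicate retests at 20 µM reaching about 50%, limit read from the data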;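 also: 0% = DMSO wells and 100% = wells with excess untagged CBFb-SMMHC; inhibitors lower the FRET ratio by blocking Runt binding to CBFb-SMMHC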
Target sequence (Q01196 whole entry, looked up): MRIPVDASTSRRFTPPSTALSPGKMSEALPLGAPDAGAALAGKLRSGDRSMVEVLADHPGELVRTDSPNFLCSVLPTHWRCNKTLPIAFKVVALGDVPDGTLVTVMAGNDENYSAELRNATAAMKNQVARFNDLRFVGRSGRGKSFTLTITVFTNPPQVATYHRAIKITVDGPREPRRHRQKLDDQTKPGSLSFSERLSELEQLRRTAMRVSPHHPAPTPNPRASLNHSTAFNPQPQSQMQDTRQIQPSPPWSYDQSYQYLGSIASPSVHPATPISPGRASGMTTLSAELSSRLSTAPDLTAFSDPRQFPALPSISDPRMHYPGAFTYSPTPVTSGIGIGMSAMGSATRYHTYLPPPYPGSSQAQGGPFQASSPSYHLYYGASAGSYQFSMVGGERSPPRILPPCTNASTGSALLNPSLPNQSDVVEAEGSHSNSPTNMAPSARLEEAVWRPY
Target sequence (Q13951 whole entry, looked up): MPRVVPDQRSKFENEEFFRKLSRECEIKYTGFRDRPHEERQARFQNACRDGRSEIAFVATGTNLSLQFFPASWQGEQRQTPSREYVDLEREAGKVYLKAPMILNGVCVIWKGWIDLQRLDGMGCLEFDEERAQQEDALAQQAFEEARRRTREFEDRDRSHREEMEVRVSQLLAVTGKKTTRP
Hck-Nef inh: inhibitors of Nef-activated human Hck kinase, primary screen, biochemical, Z-Lyte FRET, 384-well, Hck-YEEI. inhibition, % at 20 µM. 0.68% of 220,000 active. AID 463187, 2010. Recombinant Hck-YEEI plus Nef, Z-Lyte FRET kinase assay;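 active = Hck-Nef kinase inhibition above about 50%, limit read from the data; inactive = inhibition below that limit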;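 also: 0% = DMSO with Hck plus Nef and 100% = Hck alone without Nef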
Runt-CBFb FRET: inhibitors of RUNX1 Runt–CBFb binding, primary screen, biochemical, FRET, Cerulean-Runt, Venus-CBFb, uHTS. Runt-related transcription factor 1 (Homo sapiens) + Core-binding factor subunit beta …. 0.46% of 220,000 active. Cerulean-Runt/Venus-CBFb FRET ratio 530/480, 1 h. inhibition, % at 20 µM. AID 1496, 2009;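 active = inhibition over about 50% at 20 µM in the single-dose screen, limit read from the data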;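 also: 0% = DMSO wells and 100% = excess unlabeled CBFb competitor control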
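Assay system: Cerulean-Runt domain fusion protein, energy donor; Signal: fluorescence energy transfer, 422 nm excitation, 530/480 nm emission; Timing: 1 h compound exposure, room temperature; Control set: unlabeled CBFb; Medium: Tris buffer pH 7.5 with salts and BSA; Compound: single test concentration of 20 µM, 1% DMSO final; Probe or stimulus: Venus-CBFb 100 nM.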
RanGTP-Imp inh: inhibitors of RanGTP-importin-beta interaction, primary screen, biochemical, FRET, CFP-Ran, YFP-importin-beta, homogeneous; 1.1% of 300,000 active; cell-free CFP-Ran/YFP-importin-beta FRET ratio; AID 2216, 2009; inhibition, % (concentration not given with the values);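 active = more than half of the replicate wells show a fall in the fluorescence ratio signal beyond about 16%, limit read from the data, passing the limit was not always enough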;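 also: 0% = DMSO wells and 100% = Ran loaded with GDP instead of GTP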
An asterisk follows results filed as active. Hits are enriched below; roughly 1.8% of the tested compounds scored in any of these assays.

How did CCCCOc1ccc(C2C3CN(C(=O)OCC)CC=C3C(C#N)=C(N)C2(C#N)C#N)cc1OC (stereo unspecified) do in these assays?
Runt-SMMHC FRET: 8; Hck-Nef inh: 1; Runt-CBFb FRET: -2; RanGTP-Imp inh: 0

How did CC(C)(C)C1=CC(=Nc2ccccc2N)C=C(C(C)(C)C)C1=O do in these assays?
Runt-SMMHC FRET: 4; Hck-Nef inh: 2; Runt-CBFb FRET: -4; RanGTP-Imp inh: -2

What do the screens show for `Cc1ccc(SCC(=O)Nc2ccc3c(c2)C(=O)N(C)C3=O)cc1`?
RanGTP-Imp inh: 3

How did CCOc1cc(C=O)cc(Br)c1OCC(N)=O do in these assays?
Runt-SMMHC FRET: 1; Hck-Nef inh: 18; Runt-CBFb FRET: 0; RanGTP-Imp inh: 9

Results for Cn1c(CO)cnc1S(=O)(=O)Cc1c(Cl)cccc1Cl ?
RanGTP-Imp inh: 4

Results for CC(=O)Oc1ccc(C23CC4CC(CC(C4)C2)C3)cc1C(=O)O ?
RanGTP-Imp inh: 3

How did COC(=O)Cn1c(=O)c2c(n(Cc3ccccc3)c1=O)N/C(=C/c1ccc(OC)cc1)C2=O do in these assays?
Runt-SMMHC FRET: 30; Hck-Nef inh: 15; Runt-CBFb FRET: -20; RanGTP-Imp inh: 20*

Results for Cc1cccc2c1c1ccc3c(c1n2C)C(=O)C=CC3=O ?
Runt-SMMHC FRET: 36; Hck-Nef inh: -6; Runt-CBFb FRET: 52*

Results for COc1ccc(C(CNC(=O)CCNC(=O)c2ccc(Br)cc2)N2CCOCC2)cc1 (stereo unspecified) ?
RanGTP-Imp inh: 0

How did Nc1c(N)c2ccccc2oc1=O do in these assays?
Runt-SMMHC FRET: -12; Hck-Nef inh: 2; Runt-CBFb FRET: 2; RanGTP-Imp inh: 20*

How did CCOC(=O)c1c2ccc(OCC(=O)N/N=C/c3ccc(C)cc3)cc2n2ccccc12 do in these assays?
Runt-SMMHC FRET: 78; Hck-Nef inh: 27; Runt-CBFb FRET: -4; RanGTP-Imp inh: 29*

Results for CCCn1c(C)cc(C(=O)CN2C(=O)c3cccc(N)c3C2=O)c1C ?
Runt-SMMHC FRET: 57*; Hck-Nef inh: 0; Runt-CBFb FRET: 19

Results for COc1ccc(C(NC(=O)/C=C/c2ccco2)c2ccc(OC)c(OC)c2)cc1OC ?
Runt-SMMHC FRET: 12; Hck-Nef inh: 5; Runt-CBFb FRET: 15; RanGTP-Imp inh: -3

What do the screens show for `COc1ccc(C=C2C(=O)OC(C)(C)OC2=O)cc1OC`?
Runt-SMMHC FRET: -4; Hck-Nef inh: 2; Runt-CBFb FRET: 1; RanGTP-Imp inh: 1

What do the screens show for `CN(Cc1ccccc1)Cc1c(O)ccc2ccccc12`?
RanGTP-Imp inh: 3

How did Cc1ccc(CNc2nc(C)cs2)cc1 do in these assays?
RanGTP-Imp inh: 9

Results for CCOC(=O)C1CCCN(C(=O)Cn2sc3nc(C)cc(C)c3c2=O)C1 (stereo unspecified) ?
Runt-SMMHC FRET: 59*; Hck-Nef inh: -2; Runt-CBFb FRET: -15; RanGTP-Imp inh: 0

What do the screens show for `Cc1cccn2c(=O)c3cc(C(=O)NCc4cccnc4)c(=N)n(C)c3nc12`?
Runt-SMMHC FRET: 74*; Runt-CBFb FRET: 98*

Results for Cc1ccccc1C(=O)N1CCC(C(=O)Nc2ccc(S(=O)(=O)N3CCCCC3)cc2)CC1 ?
RanGTP-Imp inh: 7

What do the screens show for `N#Cc1c(-c2ccccc2)c(C#N)c2nc3ccccc3n2c1N`?
Runt-SMMHC FRET: 94*; Hck-Nef inh: 17; Runt-CBFb FRET: 82*; RanGTP-Imp inh: -4

How did COc1ccc(OC)c(N2C(=O)CC(Cc3cc(C)cc(C)c3)C2=O)c1 (stereo unspecified) do in these assays?
Runt-SMMHC FRET: 1; Hck-Nef inh: 7; Runt-CBFb FRET: -5; RanGTP-Imp inh: 31*

Results for Cc1cccc(C)c1OCc1cc(C(=O)N(Cc2c(C)nn(C)c2C)C2CC2)no1 ?
RanGTP-Imp inh: -1

What do the screens show for `CC(=O)c1cnn(-c2c(Cl)cc(Cl)cc2Cl)c1C`?
Runt-SMMHC FRET: 0; Hck-Nef inh: -9; Runt-CBFb FRET: 2; RanGTP-Imp inh: -1

What do the screens show for `COC(=O)c1cc2c(=O)n3cccc(C)c3nc2n(Cc2cccnc2)c1=N`?
Runt-SMMHC FRET: 57*; Runt-CBFb FRET: 56*

Results for Cc1ccc(-c2nc(C=Nc3ccc(O)cc3)c(O)o2)cc1 ?
Runt-SMMHC FRET: -20; Hck-Nef inh: 33; Runt-CBFb FRET: -6; RanGTP-Imp inh: 22*
